From PubChem
KCNQ1 pot: potentiates or activates the human KCNQ1 potassium channel; P51787; CHO-K1 KCNQ1, thallium flux FluxOR fluorescence; hits give high values; B-score at 10 µM; actives 0.35% (n = 310,000);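 active means fluorescence ratio B-score, a plate-corrected score, at least three library SD, with initial intensity B-score within 5 SD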
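System: CHO-K1 cells stably expressing KCNQ1 / Medium: assay buffer for compound exposure, DMSO matched across wells / Reagent: thallium- and potassium-containing depolarizing buffer / Compound: one concentration, matched DMSO / Incubation: 20 min compound pretreatment at room temperature / Measured by: kinetic FluxOR fluorescence, 10 s baseline plus 110 s post-stimulus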
PHOSPHO1 block: inhibitors of human PHOSPHO1 phosphatase; Q8TCT1; recombinant PHOSPHO1, absorbance phosphatase assay; inhibition, % at 13.3 µM; actives 1.1% (n = 290,000); AID 1565; in the data active means inhibition above about 60%
hERG rescue: hERG (human) protection from proarrhythmic block; Q12809; CHO-hERG, FluxOR thallium flux, dofetilide IC70 present; activation (rescue from dofetilide block), less the hit threshold, % at 10 µM; actives 0.51% (n = 310,000); AID 1511;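 active means activation above the mean of controls blocked by dofetilide plus 5 SD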;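 further: thallium influx through hERG after potassium depolarization seen as dye fluorescence rise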
KCNK9 block: human KCNK9 channel inhibition; Q9NPC2; HEK293 KCNK9, FluxOR thallium flux fluorescence; hits give low values; B-score at 10 µM; actives 1.2% (n = 310,000);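 active means ratio B-score over 3 SD below the library mean, with starting fluorescence within 5 SD of its mean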;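 further: negative B-score means less thallium flux so channel inhibition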
Target sequence (Q9NPC2 whole entry, looked up): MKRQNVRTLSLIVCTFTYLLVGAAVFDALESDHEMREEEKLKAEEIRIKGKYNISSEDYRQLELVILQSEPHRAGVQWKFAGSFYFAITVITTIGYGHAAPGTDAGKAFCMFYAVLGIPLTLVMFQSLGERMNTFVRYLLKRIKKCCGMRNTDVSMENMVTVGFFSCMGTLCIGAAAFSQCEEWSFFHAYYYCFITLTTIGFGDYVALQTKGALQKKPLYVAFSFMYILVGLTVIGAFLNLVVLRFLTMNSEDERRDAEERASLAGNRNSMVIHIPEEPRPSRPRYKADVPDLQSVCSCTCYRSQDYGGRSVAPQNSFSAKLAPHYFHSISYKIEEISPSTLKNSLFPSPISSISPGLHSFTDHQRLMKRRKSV
KCNK3 block: human KCNK3 channel inhibition, primary screen; O14649; CHO-KCNK3 thallium flux, FluxOR fluorescence; hits give low values; B-score at 10 µM; actives 0.84% (n = 340,000); AID 602410;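 active means B-score under library mean minus 4 SD, starting fluorescence ratio at most library mean plus 5 SD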;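 further: more negative B-score means stronger inhibition of thallium flux through KCNK3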
KCNQ1 inh: blocks the human KCNQ1 potassium channel; P51787; actives 1.3% (n = 310,000); AID 2642; CHO-K1 KCNQ1, FluxOR thallium flux fluorescence; hits give high values; B-score at 10 µM;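 active means compounds whose thallium flux B-score, printed positive for inhibition, exceeds three library SD while starting fluorescence stays within three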;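 further: channel opened by potassium depolarization with thallium stimulus after 20 min compound exposure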
KCNK9 block conf: confirmation of human KCNK9 potassium channel inhibitors. HEK293 KCNK9 cells, FluxOR thallium flux fluorescence. actives 43% (n = 4,900). inhibition, % at 10 µM. shares compounds with KCNK9 block;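 active means thallium signal inhibited by more than 5 SD of the compound-free buffer control wells, on both duplicate plates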;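 further: 0% = assay buffer control wells without compound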
Kir21 sel: mouse Kir2.1 off-target activity of KCNK9 modulators | shares compounds with KCNK9 block | Kir2.1 cells, FluxOR thallium flux fluorescence | inhibition, % at 10 µM | actives 4% (n = 4,900) | AID 492993;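 active means thallium signal drop more than 5 SD beyond the mean of the no-compound control wells, seen in both duplicate plates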;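 further: signal is fluorescence rise after thallium addition divided by baseline fluorescence; plate controls were assay buffer only for no effect and full block by chlorpromazine control for full effect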
KCNK9 uninduced: second check of KCNK9 modulator effects in non-induced HEK293 cells; shares compounds with KCNK9 block; FluxOR thallium flux; inhibition, % at 10 µM; actives 40% (n = 4,900);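 active means thallium signal drop beyond 5 SD of the untreated control mean, on both duplicate plates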;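 further: plate controls were buffer only IC0 wells for no effect and SID17386958 at its maximal inhibitory level for full effect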
* hit, by the source's call; i = inactive; nt = not tested or not shown. Only some compounds are listed: those with a hit (about 4% of all), similar ones and a draw of the others.

SMILES	KCNQ1 pot	PHOSPHO1 block	hERG rescue	KCNK9 block	KCNK3 block	KCNQ1 inh	KCNK9 block conf	Kir21 sel	KCNK9 uninduced
CC(C)[C@H](N)c1nnc(SCc2ccc(Cl)cc2)o1	i	6	-4	i	i	i	nt	nt	nt
Cc1nc(N=Nc2ccc(O)cc2)n[nH]1	i	-5	-12	i	i	i	nt	nt	nt
CC1CCC(C(=O)NC(C(=O)N2CCC(N3CCCCC3)CC2)C(C)C)CC1 (configuration not stated)	i	54	-11	i	i	i	nt	nt	nt
O=C(c1ccc(Cl)c(S(=O)(=O)N2CCCCCC2)c1)N1CCCC(C(F)(F)F)C1 (configuration not stated)	i	nt	-9	i	i	i	i	i	i
CCOc1ccccc1NC(=O)CSc1nc2nc(-c3cccs3)cc(C(F)(F)F)c2c(=O)[nH]1	i	42	-15	i	i	i	nt	nt	nt
CCN1CCN(S(=O)(=O)c2ccc(C(=O)Nc3sc4c(c3C(N)=O)CCN(CC)C4)cc2)CC1	i	18	-9	i	i	i	nt	nt	nt
COC(CN(C(=O)CCl)C(C(=O)NC1CCCCC1)c1ccccc1C)OC (configuration not stated)	i	-12	-9	i	i	i	nt	nt	nt
CCOC(=O)C1(Cc2ccccc2)CCN(Cc2cccc3nccnc23)CC1	i	36	0	i	i	i	i	i	i
Cc1ccc(C)c(N2CCN(C(=O)C3CCCCN3S(=O)(=O)c3ccc(F)cc3)CC2)c1 (configuration not stated)	i	-6	-6	-19*	i	i	30%*	i	30%*
O=C(CCNC(=O)c1ccccc1Cl)Nc1nc(-c2ccc3ccccc3c2)cs1	i	-20	-8	-8.2*	i	i	42%*	i	i
CCOC(=O)C1=C(C)N=C2SC(C)C(=O)N2C1c1cccc(F)c1 (configuration not stated)	i	-14	-14	-17*	i	6*	64%*	i	60%*
CCc1ccc2c(c1)C1(C(=O)N2)N2CCCC2C(C(=O)c2ccc3ccccc3c2)C12C(=O)Nc1ccccc12 (configuration not stated)	i	7	-7	i	i	i	nt	nt	nt
COC(=O)c1sccc1Oc1c(Cl)cccc1[N+](=O)[O-]	i	16	1	i	i	i	nt	nt	nt
O=c1[nH]c(NNC(=S)NCc2ccccc2)nc2c1C1(CCCCC1)Cc1ccccc1-2	i	2	-6	i	i	i	36%*	i	i
Cc1cccc2sc(NNC(=O)c3ccc(S(=O)(=O)N4CCc5ccccc5C4)cc3)nc12	i	-14	-4	i	i	i	i	i	i
NC(=O)C1CCN(C2=C(NS(=O)(=O)c3ccc(Br)cc3)C(=O)c3ccccc3C2=O)CC1	i	8	-27	i	i	i	nt	nt	nt
Cc1cccc(C2NC(c3cccc(C)c3)C([N+](=O)[O-])C(C)(C)C2[N+](=O)[O-])c1 (configuration not stated)	i	-7	-1	i	i	i	i	i	i
Cc1noc(C)c1COc1cccc(C(=O)Nc2ccccc2N2CCOCC2)c1	i	-14	-7	i	i	i	nt	nt	nt
CCOc1ccccc1C(=O)Nc1cc(Cl)ccc1O	i	6	-12	-12*	i	i	52%*	i	36%*
Cc1nn(S(=O)(=O)c2cccc([N+](=O)[O-])c2)c(C)c1S(=O)(=O)N1CCOCC1	i	38	-8	i	i	i	nt	nt	nt
COc1ccc(C(=O)CSc2ccc(-c3ccccc3)nn2)cc1	i	-41	-8	i	i	i	i	i	i
COc1ccc(NC(=O)c2cc3n(n2)C(C(F)(F)F)CC(c2ccc4c(c2)OCO4)N3)cc1OC (configuration not stated)	nt	-1	nt	nt	i	nt	nt	nt	nt
